{
  "source": "ChEMBL document CHEMBL3259660",
  "about": "“Haloemodin as novel antibacterial agent inhibiting DNA gyrase and bacterial topoisomerase I” (J Med Chem, 2014)",
  "key": {"[1]": {"system": "Bacillus cereus", "assay": "Antibacterial activity against Bacillus cereus ATCC 10231 assessed as growth inhibition by agar dilution assay", "type": "functional"}, "[2]": {"biological_target": "T1, DNA gyrase (Staphylococcus aureus) (UniProt P0A0K8+P20831)", "T1 sequence (P0A0K8 2-644 limits assumed)": "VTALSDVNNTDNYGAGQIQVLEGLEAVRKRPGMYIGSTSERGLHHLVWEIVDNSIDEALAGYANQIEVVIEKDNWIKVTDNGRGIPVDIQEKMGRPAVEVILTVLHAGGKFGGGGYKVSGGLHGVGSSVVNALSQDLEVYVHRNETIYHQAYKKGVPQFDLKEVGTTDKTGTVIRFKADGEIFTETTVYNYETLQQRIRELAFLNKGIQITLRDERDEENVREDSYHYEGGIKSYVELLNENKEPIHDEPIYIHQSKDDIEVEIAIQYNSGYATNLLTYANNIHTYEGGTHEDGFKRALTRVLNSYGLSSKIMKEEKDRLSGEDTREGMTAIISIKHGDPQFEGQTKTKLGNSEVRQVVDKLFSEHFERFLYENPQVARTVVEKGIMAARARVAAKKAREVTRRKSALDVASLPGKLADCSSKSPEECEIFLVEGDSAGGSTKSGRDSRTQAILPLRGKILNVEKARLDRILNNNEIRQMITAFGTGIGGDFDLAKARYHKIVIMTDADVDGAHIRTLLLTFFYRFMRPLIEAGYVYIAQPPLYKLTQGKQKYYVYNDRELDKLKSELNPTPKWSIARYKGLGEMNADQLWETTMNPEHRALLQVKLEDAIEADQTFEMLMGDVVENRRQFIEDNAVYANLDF", "T1 sequence (P20831 whole entry partner)": "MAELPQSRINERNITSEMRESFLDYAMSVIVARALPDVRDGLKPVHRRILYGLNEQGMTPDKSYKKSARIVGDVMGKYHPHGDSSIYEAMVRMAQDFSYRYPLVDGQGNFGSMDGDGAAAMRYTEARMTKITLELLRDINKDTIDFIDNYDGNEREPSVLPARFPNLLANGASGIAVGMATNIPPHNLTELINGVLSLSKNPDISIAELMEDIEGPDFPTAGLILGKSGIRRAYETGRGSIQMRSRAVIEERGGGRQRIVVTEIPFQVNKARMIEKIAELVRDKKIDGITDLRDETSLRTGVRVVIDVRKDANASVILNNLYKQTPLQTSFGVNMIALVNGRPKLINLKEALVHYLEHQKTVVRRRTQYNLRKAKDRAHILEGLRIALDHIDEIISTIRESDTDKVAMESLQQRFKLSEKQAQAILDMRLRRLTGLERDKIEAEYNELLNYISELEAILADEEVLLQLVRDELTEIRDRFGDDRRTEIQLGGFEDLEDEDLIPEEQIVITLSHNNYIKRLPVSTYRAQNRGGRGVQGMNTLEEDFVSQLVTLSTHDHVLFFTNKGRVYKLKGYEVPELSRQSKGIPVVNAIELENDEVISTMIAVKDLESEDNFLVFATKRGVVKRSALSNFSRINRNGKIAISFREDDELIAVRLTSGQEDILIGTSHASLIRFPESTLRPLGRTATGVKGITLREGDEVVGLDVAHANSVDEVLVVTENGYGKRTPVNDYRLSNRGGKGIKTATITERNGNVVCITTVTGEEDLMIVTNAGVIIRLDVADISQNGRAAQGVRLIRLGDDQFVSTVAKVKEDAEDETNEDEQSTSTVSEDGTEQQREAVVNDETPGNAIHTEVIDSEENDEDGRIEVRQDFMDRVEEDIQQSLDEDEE", "assay": "Inhibition of Staphylococcus aureus DNA gyrase-mediated double-stranded catenated kinetoplast DNA decatenation at 90 uM after 30 mins by agarose gel electrophoresis in presence of ATP", "type": "protein-complex assay", "summary_of_the_method": "(§1)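 kDNA decatenation: 200 ng catenated kDNA with 1 U S. aureus gyrase, E. coli gyrase or human Topo IIα in assay buffer with ATP, 37 °C for 30 min. Stopped with universal stop solution, resolved on 1% agarose, ethidium bromide stained, UV imaging.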"}, "[3]": {"system": "Escherichia coli", "assay": "Inhibition of Escherichia coli DNA gyrase-mediated double-stranded catenated kinetoplast DNA decatenation at 90 uM after 30 mins by agarose gel electrophoresis in presence of ATP", "summary_of_the_method": "as §1"}, "[4]": {"system": "Staphylococcus epidermidis", "assay": "Antibacterial activity against methicillin-sensitive Staphylococcus epidermidis assessed as growth inhibition by agar dilution assay", "type": "functional", "summary_of_the_method": "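Agar dilution MIC per CLSI (aerobic and anaerobic methods); compounds dissolved in DMSO, reference antibiotics in sterile water. MIC taken as lowest concentration with no visible growth; determined at least twice on separate days, higher value reported. Clinical isolate ranges summarized as MIC50/MIC90.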"}, "[5]": {"assay": "Binding affinity to supercoiled pHOT-1 DNA assessed as unwinding of DNA helix by measuring distribution of topoisomers at 10 to 150 uM treated 15 mins prior to Escherichia coli topoisomerase 1 addition for 30 mins by agarose gel electrophoresis"}, "[6]": {"system": "Enterococcus faecium", "assay": "Antibacterial activity against vancomycin-resistant Enterococcus faecium assessed as growth inhibition by agar dilution assay", "type": "functional"}, "[7]": {"system": "Staphylococcus aureus", "assay": "Antibacterial activity against methicillin-resistant Staphylococcus aureus assessed as growth inhibition by agar dilution assay", "type": "functional", "summary_of_the_method": "(§2)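 CLSI agar dilution MIC against aerobic and anaerobic strains. Test compounds were dissolved in DMSO and reference antibiotics in sterile water. MIC was taken as the lowest concentration showing no bacterial growth. Each MIC was determined at least twice on separate days, and the higher value was reported. E. coli PQ 37 was cultured in LA medium.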"}, "[8]": {"system": "Escherichia coli", "assay": "Antibacterial activity against Escherichia coli PQ 37 harboring OM permeability barrier mutant assessed as growth inhibition by agar dilution assay", "type": "functional", "summary_of_the_method": "as §2"}, "[9]": {"assay": "Binding affinity to supercoiled pHOT-1 DNA assessed as unwinding of DNA helix by measuring shift of negative to positive supercoiled pHOT-1 at 10 to 150 uM treated 15 mins prior to Escherichia coli topoisomerase 1 addition for 30 mins by agarose gel electrophoresis"}, "[10]": {"assay": "Binding affinity to supercoiled pHOT-1 DNA assessed as unwinding of DNA helix by measuring distribution of topoisomers at 10 to 150 uM treated 15 mins prior to human topoisomerase 1 addition for 30 mins by agarose gel electrophoresis"}, "[11]": {"system": "Staphylococcus aureus", "assay": "microbe, parasite or virus in culture", "type": "functional", "conditions": "ATCC 6538"}, "[12]": {"system": "Enterococcus faecalis", "assay": "Antibacterial activity against vancomycin-sensitive Enterococcus faecalis assessed as growth inhibition by agar dilution assay", "type": "functional"}, "[13]": {"system": "Mus musculus", "assay": "In vivo acute toxicity in Kunming mouse assessed as mortality at 100 mg/kg, iv administered as single dose measured within 7 days", "type": "organism-based", "set-up": "dose 100 mg/kg, route intravenous", "conditions": "168 h", "summary_of_the_method": "(§3)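 Male and female adult Kunming mice (18−22 g) received a single intravenous injection at various doses (n = 10 per group, 200 μL per mouse). Compound was given in polyethylene glycol−water (1:1, v/v), and controls received vehicle alone. Mortality was recorded for 7 days. LD50 was estimated by probit analysis.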"}, "[14]": {"assay": "In vivo acute toxicity in iv dosed Kunming mouse", "type": "organism-based", "summary_of_the_method": "as §3"}, "[15]": {"assay": "Binding affinity to supercoiled pHOT-1 DNA assessed as unwinding of DNA helix by measuring shift of negative to positive supercoiled pHOT-1 at 10 to 150 uM treated 15 mins prior to human topoisomerase 1 addition for 30 mins by agarose gel electrophoresis"}, "[16]": {"system": "Escherichia coli", "assay": "Inhibition of Escherichia coli DNA gyrase-mediated pHOT-1 supercoiling at 30 uM after 30 mins by agarose gel electrophoresis in presence of ATP", "summary_of_the_method": "(§4)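 Supercoiling: 100 ng relaxed pHOT-1 with 1 U S. aureus or E. coli gyrase and graded compound concentrations, ATP present, 37 °C for 30 min. Stopped with 10% SDS, 1% agarose electrophoresis, ethidium bromide staining, UV imaging; ciprofloxacin positive control.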"}, "[17]": {"system": "Staphylococcus aureus", "assay": "In vivo antibacterial activity against Staphylococcus aureus in New zealand rabbit keratitis model assessed as suppression of corneal edema at 4.3 mg/ml administered topically every 4 hrs for four doses every day for 10 days starting 24 hrs post-infection by slit lamp biomicroscopy", "type": "functional, organism-based", "conditions": "Cornea", "summary_of_the_method": "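NZW rabbits (2.0−3.0 kg), anesthetized with iv sodium pentobarbital 30 mg/kg, given intracorneal S. aureus (about 7.5 × 10^6 CFU) from an overnight LB culture. Starting 24 h post-infection, 30 μL drops applied topically per eye every 4 h, four doses daily (8 a.m.–8 p.m.), for 10 days, masked. Test compound in PEG–water (1:1). Slit-lamp biomicroscopy before and after.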"}, "[18]": {"biological_target": "T1, DNA gyrase (Staphylococcus aureus)", "assay": "Inhibition of Staphylococcus aureus DNA gyrase-mediated pHOT-1 supercoiling at 30 uM after 30 mins by agarose gel electrophoresis in presence of ATP", "type": "protein-complex assay", "summary_of_the_method": "as §4"}, "[19]": {"biological_target": "T2, DNA topoisomerase 1 (Escherichia coli (strain K12)) (UniProt P06612)", "T2 sequence (whole entry)": "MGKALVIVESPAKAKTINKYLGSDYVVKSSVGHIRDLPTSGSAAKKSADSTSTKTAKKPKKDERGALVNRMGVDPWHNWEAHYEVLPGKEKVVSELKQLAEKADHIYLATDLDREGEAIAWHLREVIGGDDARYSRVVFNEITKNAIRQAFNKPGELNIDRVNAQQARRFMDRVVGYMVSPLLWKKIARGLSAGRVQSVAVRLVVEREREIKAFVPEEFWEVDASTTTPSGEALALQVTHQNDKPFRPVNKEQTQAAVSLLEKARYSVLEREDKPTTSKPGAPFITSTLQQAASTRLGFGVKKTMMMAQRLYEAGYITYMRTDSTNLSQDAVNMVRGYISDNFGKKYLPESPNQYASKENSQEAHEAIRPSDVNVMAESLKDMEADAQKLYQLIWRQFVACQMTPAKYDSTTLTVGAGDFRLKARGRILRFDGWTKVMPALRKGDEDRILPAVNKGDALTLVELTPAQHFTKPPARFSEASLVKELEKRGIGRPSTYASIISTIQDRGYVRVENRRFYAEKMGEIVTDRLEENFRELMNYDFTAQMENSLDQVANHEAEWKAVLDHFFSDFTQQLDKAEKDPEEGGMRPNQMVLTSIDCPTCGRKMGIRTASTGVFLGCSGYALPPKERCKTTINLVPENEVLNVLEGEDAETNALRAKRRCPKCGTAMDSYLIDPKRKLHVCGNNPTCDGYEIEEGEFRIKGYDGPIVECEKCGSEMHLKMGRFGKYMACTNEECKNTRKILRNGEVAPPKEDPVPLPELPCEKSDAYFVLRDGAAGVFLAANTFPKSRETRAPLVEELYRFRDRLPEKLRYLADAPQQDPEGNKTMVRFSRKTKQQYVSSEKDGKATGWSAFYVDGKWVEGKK", "assay": "Inhibition of Escherichia coli topoisomerase 1 assessed as single stranded breaks using pHOT-1 DNA as substrate treated with substrate for 15 mins prior to enzyme addition for 30 mins by agarose gel electrophoresis"}},
  "note": "The source made the active and inactive calls. No cut-off for these calls is given here.",
  "data": [
    {"smiles": "Cc1cc(O)c2c(c1)C(=O)c1c(I)c(O)c(I)c(O)c1C2=O", "values": [
      {"measurement": "MIC", "setting": "[1]", "result": 4, "unit": "µg/mL"},
      {"measurement": "inhibition", "setting": "[2]", "result": "Active"},
      {"measurement": "inhibition", "setting": "[3]", "result": "Active"},
      {"measurement": "MIC", "setting": "[4]", "result": 1, "unit": "µg/mL"},
      {"measurement": "Activity", "setting": "[5]", "result": "inactive"},
      {"measurement": "MIC", "setting": "[6]", "result": 8, "unit": "µg/mL"},
      {"measurement": "MIC", "setting": "[7]", "result": 4, "unit": "µg/mL"},
      {"measurement": "MIC", "setting": "[8]", "result": 8, "unit": "µg/mL"},
      {"measurement": "Activity", "setting": "[9]", "result": "inactive"},
      {"measurement": "Activity", "setting": "[10]", "result": "inactive"},
      {"measurement": "MIC", "setting": "[11]", "result": 2, "unit": "µg/mL"},
      {"measurement": "MIC", "setting": "[12]", "result": 8, "unit": "µg/mL"},
      {"measurement": "Activity", "setting": "[13]", "result": "Non-toxic"},
      {"measurement": "LD50", "setting": "[14]", "result": 110, "unit": "mg/kg"},
      {"measurement": "Activity", "setting": "[15]", "result": "inactive"},
      {"measurement": "inhibition", "setting": "[16]", "result": "Active"},
      {"measurement": "inhibition", "setting": "[17]", "result": "Active"},
      {"measurement": "inhibition", "setting": "[18]", "result": "Active"},
      {"measurement": "Activity", "setting": "[19]", "result": "inactive"}
    ]}
  ]
}
